The values below come from ChEMBL document CHEMBL1124740, “Design, synthesis, and 5-lipoxygenase-inhibiting properties of 1-thio-substituted butadienes” (J Med Chem, 1990).

Bounds are passed on as bounds.

Test [1] can be described thus: Inhibition of 12-HETE mammalian lipoxygenase at a concentration 20 uM. The format is functional. The gist of the method:
(§1)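 Enzyme source was a 100000g supernatant from human polymorphonuclear cells isolated to 95% purity. It was preincubated with or without compound for 10 min at 20 °C in phosphate-buffered saline (pH 8.3) with 0.5 mM MgCl2. The reaction was started with 120 μM arachidonic acid and stopped with citric acid after 5 min. Products were detected by UV at 272 and 232 nm, with PGB2 as internal standard.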

Test [2] can be described thus: Inhibition of 15-HETE mammalian lipoxygenase at a concentration 20 uM. The format is functional. The essentials:
as §1

Test [3] in a line: Inhibition of 5-HETE mammalian lipoxygenase at a concentration 20 uM. The format is functional. The gist of the method: as §1
Test [4] can be described thus: Inhibition of LTB4 mammalian lipoxygenase at a concentration 20 uM. The class given is functional. The gist of the method: as §1
Test [5] can be described thus: In vitro methemoglobin Induction at 10e-4 M in lysed human red blood cells. The format is functional. The gist of the method:
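Human red blood cells were lysed, and conversion of their hemoglobin to methemoglobin was followed spectrophotometrically in vitro.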

Test [6] concerns the target T1, Polyunsaturated fatty acid 5-lipoxygenase (Rattus norvegicus, UniProt P12527).
T1 sequence (P12527 whole entry): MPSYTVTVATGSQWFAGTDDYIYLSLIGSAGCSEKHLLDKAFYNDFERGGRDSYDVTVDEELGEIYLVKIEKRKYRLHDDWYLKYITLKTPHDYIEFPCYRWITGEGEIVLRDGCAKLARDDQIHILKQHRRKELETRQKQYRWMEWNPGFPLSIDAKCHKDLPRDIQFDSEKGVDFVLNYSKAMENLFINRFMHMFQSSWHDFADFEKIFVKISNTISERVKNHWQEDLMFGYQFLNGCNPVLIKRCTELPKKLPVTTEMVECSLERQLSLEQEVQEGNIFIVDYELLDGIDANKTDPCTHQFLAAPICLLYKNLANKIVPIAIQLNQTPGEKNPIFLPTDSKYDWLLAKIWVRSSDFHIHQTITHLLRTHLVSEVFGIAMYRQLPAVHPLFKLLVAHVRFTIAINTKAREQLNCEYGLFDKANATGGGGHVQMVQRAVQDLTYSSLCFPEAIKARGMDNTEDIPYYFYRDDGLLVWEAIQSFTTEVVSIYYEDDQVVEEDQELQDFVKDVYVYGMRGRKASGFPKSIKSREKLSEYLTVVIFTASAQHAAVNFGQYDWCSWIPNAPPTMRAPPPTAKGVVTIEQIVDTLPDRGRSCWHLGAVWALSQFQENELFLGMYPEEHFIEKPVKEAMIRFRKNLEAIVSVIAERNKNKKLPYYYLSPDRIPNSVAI
The experiment in a line: Inhibition of 5-lipoxygenase in rat RBL-1 cells. The class given is cell-based. The essentials: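 It was preincubated 5 min at 25 °C with compound or vehicle (2% DMSO) in 0.5 mL of 50 mM KH2PO4, 50 µM ATP, pH 7.0, then substrate was added. Inhibition was taken as the ratio of substrate remaining without versus with inhibitor. IC50 was obtained by linear regression of % inhibition against log concentration.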

Test [7] deals with T2, Polyunsaturated fatty acid 5-lipoxygenase (Rattus norvegicus) (UniProt P12527).
T2 sequence (whole entry): T1 sequence (P12527 whole entry)
The experiment in a line: Inhibitory activity against 5-lipoxygenase in RBL-1 cells at a concentration 40 uM. The format is cell-based. The gist of the method: (§2)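 Enzyme source was a 100000g supernatant of RBL-1 cells (2.5 × 10^6 cell equivalents). It was preincubated 5 min at 25 °C with compound or vehicle (2% DMSO) in 0.5 mL of 50 mM KH2PO4, 50 µM ATP, pH 7.0, then substrate was added. Inhibition was taken as the ratio of substrate remaining without versus with inhibitor. IC50 was obtained by linear regression of % inhibition against log concentration.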

Test [8] is filed under the species Mus musculus. The experiment in a line: In vitro inhibition of zymosan-stimulated release of Leukotriene C4 from intact mouse peritoneal macrophages following 60-min pretreatment/[…]. The format is functional. The gist of the method:
(§3)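 Mouse peritoneal macrophages collected by lavage, isolated by adherence and kept in Dulbecco's modified Eagle medium. Cells were pretreated with compound for 60 min, then challenged with opsonized zymosan. LTC4 in cell-free supernatant was measured by radioimmunoassay 3 h after challenge.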

Test [9] concerns Mus musculus. The experiment in a line: Inhibition of 5-lipoxygenase in vivo by the measurement of LTC4 release after intraperitoneal 15 min pretreatment (45 min challenge) of mice with a dose of 20 mg/kg. The class given is functional. The following applies: ip.
The species entered for test [10] is Mus musculus. The experiment in a line: In vitro inhibition of zymosan stimulated release of Leukotriene C4 from intact mouse peritoneal macrophages. The format is functional. The essentials:
as §3

Test [11] is described as follows: Potentiation of 15-HETE mammalian lipoxygenase at a concentration 20 uM. The class given is functional. The essentials: as §1
In test [12] the target is T2, Polyunsaturated fatty acid 5-lipoxygenase (Rattus norvegicus). The experiment in a line: Inhibitory activity against 5-lipoxygenase in RBL-1 cells at a concentration 40 uM. The format is cell-based. The essentials: as §2
The target is the same in test [13]. The experiment in a line: Inhibitory activity against 5-lipoxygenase in RBL-1 cells at 40 uM concentration. The format is cell-based. The essentials: as §2

Usually inhibition stands for the share of the control response that was lost under treatment. The low end stands for little suppression, the high end for strong suppression. For the molecule `CC1=NN(CCOc2ccc3ccccc3c2)C(=O)C1` [NAFAZATROM], the inhibition in [1] came out at 58%; in [2], 30%; in [3] it was 68%; in test [4], 65%. The same molecule showed an Induction in test [5] below 3%.
The molecule `NC1=NN(c2cccc(C(F)(F)F)c2)CC1` [BW-755C] returned an Induction in test [5] of 17%.
A word on the IC50: it is the midpoint of a concentration-inhibition curve. Regarding `COc1ccc2c(c1)c(CC(=O)O)c(C)n2C(=O)c1ccc(Cl)cc1` [INDOMETHACIN], in [6], the IC50 is above 20 µM.
Take `CCCCCCCCC#CC/C=C\C=C\Sc1ccccc1C(=O)OC`: the inhibition in test [7] worked out at 45%.
Broadly, the inhibition in vivo is the change of the read-out against control, counted positive when it falls. Take `CCCCCCCCCCC/C=C\C=C\SCCCC(=O)OC`: the IC50 in test [8] is above 60 µM; in test [6] it was 22 µM. Moreover, the inhibition in vivo at 20 mg/kg in [9] turned out to be 10%. In test [5], this molecule yielded an Induction below 3%.
`CCCCCCCC/C=C\C/C=C\C=C\SCCCC(=O)OC`: the IC50 was determined as 22 µM in test [10] and 6.2 µM in [6]. Further, the inhibition was found to be 0% in test [1], 58% in test [3] and 60% in [4]. The Potentiation in test [11] stood at 20%. Moreover, the inhibition in vivo at 20 mg/kg in test [9] came to 80%. Besides, the Induction in [5] is below 3%.
In test [12], `CCCCCCCC/C=C\C/C=C\C=C\SCCC(=O)OC` displayed an inhibition of 47%.
In [13], `CC#CC/C=C\C=C\SCCCC(=O)OC` came in with an inhibition of 32%.
Turning to `CCCCCCCCC#CC/C=C\C=C\Sc1ccc(C(=O)OC)cc1`, in [7], the inhibition is 21%.
Regarding `CCCCCCCC/C=C\C/C=C\C=C\SCCCC(=O)O`, in [6], the IC50 turned out to be 7.2 µM.
